Screening results: PubChem, several laboratories
Shown are actives, neighbours in structure and some others; about 5.1% of the full set was active somewhere.
STAT3 act = activators of IL-6 induced STAT3 signaling; U3A cells, IL-6 STAT3-luciferase reporter, luminescence; 100% = signal with IL-6 EC80 alone; activation (% of control), % at 5.6 µM; 0.91% of 190,000 active;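 active means activation above the screen-wide mean of compound activation plus 3 SD, cut at about 130% in these data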
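Material: STAT3-luciferase reporter U3A cells. Controls: IL-6-treated wells, 100% activation. Read-out: % activation versus median of IL-6-stimulated wells. Probe or stimulus: IL-6 stimulus at 33 ng/mL final. Timing: compound 1 h, then IL-6 6 h at 37 °C. Signal: reporter luminescence signal.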
APP 5'UTR act = APP 5'UTR luciferase reporter activation. 1% of 190,000 active. SH-SY5Y APP 5'UTR luciferase reporter, luminescence; zero percent = DMSO vehicle wells. activation, % at 2 µM;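 active means activation above a set limit, based on mean plus 3 SD of controls, cut at about 140% in these data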
NF-kB expr up = NF-kB expression increase, human neuronal cells. AID 1239. 1.6% of 190,000 active. fold change at 12.5 µM. NF-kB reporter expression; stronger effect = higher value; in the data active means fold change above about 3.3
STAT1 activator = activators of IFN-gamma induced STAT1 signaling. NIH 3T3 STAT1-luciferase reporter, luminescence; 100% = IFN-gamma alone, no compound. activation (% of control), % at 5.5 µM. 2.6% of 200,000 active. AID 932;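 active means activation above the screen-wide mean activation plus 3 SD, cut at about 130% in these data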
STAT3 blocker = STAT3 signaling inhibition; inhibition, % at 5.5 µM; U3A cells, IL-6 STAT3-luciferase reporter, luminescence; host cell line lacks STAT1; 0.89% of 190,000 active;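 active means inhibition above the mean inhibition across all screened compounds plus 3 SD, cut at about 44% in these data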
STAT1 inh = inhibitors of IFN-gamma induced STAT1 signaling. inhibition, % at 5.5 µM. AID 920. 0.35% of 200,000 active. NIH 3T3 STAT1-luciferase reporter, luminescence;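 active means inhibition above a set limit, the mean inhibition across all tested compounds plus 3 SD, cut at about 34% in these data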
Each line names hits and unclear results; the compound was inactive in the other large screens.

C(=N\N=C\c1cccnc1)/c1cccnc1	none
CCOc1ccc2nc(N3C(=O)/C(=C/c4ccccc4)NC3=S)sc2c1	STAT1 activator 137
Cc1nc(C)c(-c2csc(Nc3ccc(F)cc3)n2)s1	STAT1 activator 142.3
Cc1nnc(SCc2cc(=O)[nH]c(Nc3nc(C)c4ccccc4n3)n2)s1	none (no result: NF-kB expr up)
CC1CCC/C(=C\Nc2ccc3c(c2)OCO3)C1=O (stereo unspecified)	STAT1 activator 133.2
Cc1ccc2sc(N(CCCN(C)C)C(=O)CN3C(=O)c4ccccc4C3=O)nc2c1C	none
CCCCNC(=O)COC(=O)c1c2c(nc3ccccc13)/C(=C/c1cccs1)CC2	none
COc1cc(C(=O)Nc2ccc(N(C)C)cc2)cc(OC)c1OC	STAT1 activator 133.2
CCN(C(=O)c1ccco1)c1nnc(-c2ccc(OC)cc2)s1	NF-kB expr up 3.63
CS(=O)c1ccccc1-c1nc(-c2cccc(Cl)c2)no1 (stereo unspecified)	none
Cc1ccc(NC(=O)c2ccc(CSc3nnc(C)s3)cc2)cc1	NF-kB expr up 3.85
COc1ccc2c(c1)[nH]c1c(N3CCN(Cc4ccc5c(c4)OCO5)CC3)ncnc12	STAT3 blocker 77.0
Cc1cc2ncc(-c3ccc(Cl)cc3)c(N)n2n1	STAT1 activator 129.0
CC(=O)CSc1nc2ccccc2o1	none
CN1CCN(CC2(O)CCN(S(=O)(=O)c3ccc(Cl)cc3)CC2)CC1	none
O=C(Nc1ncc(Cc2ccccc2)s1)C1CCCO1 (stereo unspecified)	NF-kB expr up 4.11
COc1ccc(/C=C/C2=NN(C)C(=O)CC2)cc1	APP 5'UTR act 149.1, NF-kB expr up 3.37
Brc1ccc(COc2ncnc3ccccc23)cc1	none
COc1ccccc1-c1noc(-c2cccs2)n1	NF-kB expr up 3.76, STAT1 activator 129.7
CCOC(=O)Cc1ccc2sc(-c3ccccc3)nc2c1	APP 5'UTR act 178, NF-kB expr up 9.4, STAT1 activator 139
Cc1ccc(NC(=O)/C=C/c2cccs2)c([N+](=O)[O-])c1	APP 5'UTR act 173, NF-kB expr up 7, STAT1 activator 146
CCN(CC)CCn1c(NC(=O)c2ccc(C(F)(F)F)cc2)nc2ccccc21	none
CCC(=O)Nc1nnc(SCc2ccccc2F)s1	none
O=C1CC[C@@H](CN(Cc2ccccn2)Cc2nc(-c3ccc(C(F)(F)F)cc3)no2)N1	none
O=CN1CCN(C(=O)c2ccc(-c3nc4ccccc4s3)s2)CC1	NF-kB expr up 3.8, STAT1 activator 129
COc1ccc(NCC(=O)N/N=C/c2cc([N+](=O)[O-])ccc2N2CCCC2)cc1	none
COc1ccc(C2CC(c3c(O)cc(C)oc3=O)=NCCS2)c(OC)c1 (stereo unspecified)	STAT3 act 163.8, NF-kB expr up 5.8, STAT1 activator 136.4
Cc1ccc2nc(-c3cccc(S(=O)(=O)N(C)C)c3)cn2c1	STAT1 activator 136
Cc1ccc(NC(=O)CSc2nnc(-c3n[nH]c4ccccc34)n2-c2ccccc2)c(C)c1	none
Cc1ccc(-c2noc(CSc3ccccc3)n2)cc1	APP 5'UTR act 170.0, NF-kB expr up 4.4
COCCn1c(C)cc(C(=O)Cn2nc(C(=O)O)c3ccccc3c2=O)c1C	none
C/C(=N/OCc1ccc(Br)cc1)c1ccccn1	APP 5'UTR act 197, NF-kB expr up 4, STAT1 activator 138
C=CCN1N=C(/C=C/c2ccc(C)cc2)CCC1=O	STAT1 activator 136.9
S=C(N=Nc1ccccc1)NNc1ccccc1	NF-kB expr up 3.73
CCS(=O)(=O)Nc1cc(-c2nc3cccnc3s2)ccc1C	STAT3 act 162.1, STAT1 activator 135.3
Cc1ccc(CNC(=O)c2nn(C)c(C)c2[N+](=O)[O-])cc1	none
O=C(CSc1nnc(CNC(=O)c2cccs2)o1)NCC1CCCO1 (stereo unspecified)	none
C/C(=N/NC(=O)c1cc(O)c(O)c(O)c1)c1ccc([N+](=O)[O-])cc1	none
COC(=O)CCc1nc2cc(Cl)ccc2n(Cc2ccccc2)c1=O	none
O=C(Nc1ccc(NC(=S)NC(=O)C(c2ccccc2)c2ccccc2)cc1)c1ccccc1	none (no result: NF-kB expr up)
CCCCOc1ccc(-c2cn3ccccc3n2)cc1[N+](=O)[O-]	NF-kB expr up 4.62, STAT1 activator 131.5
CC(C)(C)c1ccc(/C=N/NC(=O)c2ccccn2)cc1	APP 5'UTR act 167.6, STAT3 blocker 68.3, STAT1 inh 42.7
O=C(OCc1ccccc1)c1cn(-c2ccccc2)nc1-c1ccncc1	none
Cc1c(-c2ccc(Cl)cc2)oc(=O)c2c(N)n(-c3ccccc3)nc12	none
Cc1ccc(NC(=O)NCc2ccc3c(c2)OCO3)cc1	none
CN(C)c1ccc(N=Nc2ccccc2C(=O)OCC(=O)N(C)c2ccccc2)cc1	none
COc1cc(/C=N/Nc2nnc3c(n2)[nH]c2ccccc23)ccc1O	STAT1 activator 132.9
Cc1cccc(NC(=S)Nc2ccc(N3CCOCC3)cc2)c1C	none
O=C1NC(c2ccc(Br)cc2)=N/C1=C/c1ccco1	APP 5'UTR act 140
CCC(C)(C)c1ccc(Oc2ccc(N)cc2)cc1	STAT3 blocker 81, STAT1 inh 70
Cc1ccc(S(=O)(=O)CC#CCOC(=O)c2ccc([N+](=O)[O-])cc2)cc1	none
CCCN(CC(=O)Nc1cc(Cl)ccc1Cl)C(=O)/C=C/c1ccco1	none
O=C(N/N=C/c1ccccc1Cl)c1ccc(F)cc1	STAT1 activator 138
Oc1c(Br)cc(Br)cc1/C=N/c1nc2c(s1)CCCC2	none
Cc1cccc(N=c2oc3cc(O)ccc3cc2C(N)=O)c1	STAT1 activator 130
O=c1[nH]n(Cc2ccccc2)c(=O)c2ccccc12	NF-kB expr up 4.9
Cc1nc(NC(=O)c2ccccc2)nc2cc3c(cc12)OCO3	STAT1 activator 129.3
CSc1nc2ccc(S(=O)(=O)N3CCOCC3)cc2s1	STAT3 act 135
COc1ccc(/C(N)=N/OC(=O)CSc2ccccc2)cc1	NF-kB expr up 5.3
Cc1cc(N(CCO)CCO)ccc1N=Nc1cc(F)ccc1F	STAT1 activator 133
O=C(/C=C/Nc1ccc([N+](=O)[O-])cc1Br)c1cccc2ccccc12	APP 5'UTR act 149.4
COc1ccc([N+](=O)[O-])cc1NCc1ccccc1	STAT1 activator 143.4
Cc1c(C2C(C#N)=C(N)OC3=C2C(=O)CCC3)cnn1C (stereo unspecified)	none
Cc1ccc(/C=C/C(=O)Nc2cc(C)on2)cc1	STAT1 activator 133.2
Cc1cc(C(C)(C)C)cc(S(=O)(=O)NCC(=O)O)c1C	none
Cc1ccc(NC(=S)c2nc3ccccc3s2)cc1	APP 5'UTR act 168, STAT1 activator 134
Fc1ccccc1N=C1NN=C(c2ccccc2)CS1	APP 5'UTR act 158, NF-kB expr up 4.6, STAT1 activator 143
COc1ccc(CNC(=O)C2CC(c3ccc(OC)cc3)=NO2)cc1 (stereo unspecified)	none
